Compound activity from PubChem.
Compounds with a hit are over-represented: about 1.3% of the library has one in this group of screens.
MT1-MMP act inh = blocks activation of human MT1-MMP. P50281. HT1080 RFP-PRO-GFP cells, GFP/RFP ratio fluorescence, overnight; percent of plate control window, DMSO zero. GFP/RFP ratio change, % at 20 µM. 360,000 compounds, 0.061% hits;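 active = GFP/RFP ratio change of at least 30% with cell ATP level not reduced by more than half and red fluorescence within 50% of control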
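Test system: HT1080 RFP-PRO-GFP cells; Benchmarks: DMSO and RFP-L50D-GFP cell wells; Timing: cells overnight before dosing, compound overnight, 37 °C, 5% CO2; Compound: one 20 µM compound dose with 1% DMSO; Read-out: GFP/RFP fluorescence ratio.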
DAGLB inhibitor = blocks human DAGLB lipase activity | AID 504411 | HEK293T DAGLB membrane lysate, EnzChek fluorogenic substrate | 340,000 compounds, 0.059% hits | inhibition, % at 5.17 µM | Q8NCG7; in the data active = inhibition above about 34%
TMEM16A inh = inhibitors of mouse TMEM16A calcium-activated chloride channel. HEK293 TMEM16A/YFP iodide influx fluorescence, ionomycin. normalized B-score (activity score, 25-100; higher = stronger inhibition) at 10 µM. 310,000 compounds, 1.2% hits. AID 588511;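 active = ratio plate-corrected score three or more library SD toward inhibition, starting fluorescence score within five deviations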;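 also: score derived from kinetic fluorescence span divided by baseline fluorescence per well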
TMEM16A act = mouse TMEM16A channel activation, primary screen; Q8BHY3; HEK293 TMEM16A/YFP-H148Q/I152L, iodide quench fluorescence; active compounds read low; B-score at 10 µM; 340,000 compounds, 0.3% hits; AID 623877;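 active = fluorescence-ratio B-score plate-corrected deviation score at least 3 library SD below zero, with starting fluorescence score within 5 deviations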;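 also: channel opened by trigger with iodide after compound preincubation; score built on the fluorescence ratio of max minus min over baseline; more negative score means more quench and so TMEM16A activation or potentiation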
DAGLB confirm = DAGLB (human) inhibition, confirmation screen | HEK293T DAGLB membrane lysate, EnzChek fluorogenic substrate | shares compounds with DAGLB inhibitor | 190 compounds, 73% hits | inhibition, % at 5.17 µM;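 active = mean inhibition over triplicate wells above a set limit taken from the primary lipase screen, cut at about 34% in these data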
TMEM16A reconf = re-confirmation of mouse TMEM16A chloride channel inhibitors. shares compounds with TMEM16A inh. HEK293 TMEM16A/YFP-H148Q, iodide quench fluorescence; ionomycin added to raise cell calcium. AID 652189. inhibition, % at 10 µM. 2,300 compounds, 39% hits;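 active = mean duplicate percent inhibition, scaled so buffer wells are 0 and the reference blocker 100, over three buffer SD above buffer mean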
HEK293 Ca mobil = alters calcium mobilization in TMEM16A HEK293 cells, counter-screen; shares compounds with TMEM16A inh; TMEM16A/YFP HEK293, Fluo4 calcium mobilization; calcium response (% of ionomycin), % at 10 µM; 2,300 compounds, 2% hits; AID 652231;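 active = duplicate-averaged calcium signal over 20% of the ionomycin maximum, relative to buffer baseline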;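 also: each well's signal is peak minus trough fluorescence divided by its pre-addition baseline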
YFP-HEK293 quench = parental YFP-HEK293 iodide quench counter-screen activity; AID 652233; YFP ratio F(max-min)/F0 at 10 µM; 2,300 tested, under 10 active; ionomycin; shares compounds with TMEM16A inh;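 active = yellow fluorescent protein signal ratio exceeding the buffer control mean by over 5 SD of those controls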;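 also: ratio is mean of duplicate wells from kinetic YFP trace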
ClC-1 rat inh = rat ClC-1 inhibition, TMEM16A specificity screen; shares compounds with TMEM16A inh; CHO ClC-1-YFP, iodide influx fluorescence quench; iodide control reads 0, buffer control 100; ratio percent, % at 10 µM; 2,300 tested, under 10 active;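 active = duplicate-mean ratio percent above the mean of iodide-only control wells, which defines zero, plus 5 of their SD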;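 also: higher percent means stronger block of ClC-1 iodide influx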
Target sequence (P35524 whole entry, looked up): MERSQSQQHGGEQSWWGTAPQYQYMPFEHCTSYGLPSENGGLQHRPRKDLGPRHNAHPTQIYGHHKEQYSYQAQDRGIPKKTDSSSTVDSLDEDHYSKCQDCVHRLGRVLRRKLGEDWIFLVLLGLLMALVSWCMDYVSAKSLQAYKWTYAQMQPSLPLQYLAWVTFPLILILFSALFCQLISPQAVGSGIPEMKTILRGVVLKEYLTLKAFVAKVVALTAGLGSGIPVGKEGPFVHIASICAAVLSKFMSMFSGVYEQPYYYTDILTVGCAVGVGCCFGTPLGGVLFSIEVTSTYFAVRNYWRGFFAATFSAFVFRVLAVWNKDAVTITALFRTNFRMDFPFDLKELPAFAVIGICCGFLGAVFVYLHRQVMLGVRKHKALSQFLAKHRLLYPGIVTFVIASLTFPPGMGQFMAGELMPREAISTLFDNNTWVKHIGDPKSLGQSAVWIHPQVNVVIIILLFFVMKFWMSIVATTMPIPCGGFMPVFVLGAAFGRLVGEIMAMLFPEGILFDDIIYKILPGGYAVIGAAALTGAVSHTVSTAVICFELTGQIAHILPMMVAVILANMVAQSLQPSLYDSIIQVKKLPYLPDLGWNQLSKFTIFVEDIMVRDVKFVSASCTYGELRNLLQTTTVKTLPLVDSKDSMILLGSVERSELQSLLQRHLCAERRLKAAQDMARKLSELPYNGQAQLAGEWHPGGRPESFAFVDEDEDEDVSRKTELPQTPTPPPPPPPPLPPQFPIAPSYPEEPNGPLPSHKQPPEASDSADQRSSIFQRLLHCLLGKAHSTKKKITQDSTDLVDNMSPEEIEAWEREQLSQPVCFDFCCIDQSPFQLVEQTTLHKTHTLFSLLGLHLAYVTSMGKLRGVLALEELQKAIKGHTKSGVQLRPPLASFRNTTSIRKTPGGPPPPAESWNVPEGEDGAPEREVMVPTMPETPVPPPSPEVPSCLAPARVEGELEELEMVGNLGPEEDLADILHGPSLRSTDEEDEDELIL
MT1-MMP act val = blocks activation of human MT1-MMP in validation testing | shares compounds with MT1-MMP act inh | HT1080 RFP-PRO-GFP cells, GFP and RFP fluorescence ratio, overnight | inhibition, % at 20 µM | 200 compounds, 10% hits | AID 652235;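 active = inhibition of at least 50% in the primary cell screen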
Numbers stand for hits.

`O=C1c2ccccc2C(=O)c2c1ccc(C(=O)N1CCCCC1)c2NCCO` gave MT1-MMP act inh inactive, DAGLB inhibitor inactive, TMEM16A inh inactive and TMEM16A act inactive.
Screening CC1(C)CCCN(C(=O)c2ccc3c(c2NCCO)C(=O)c2ccccc2C3=O)C1 returned MT1-MMP act inh 40, DAGLB inhibitor 41, TMEM16A inh inactive, TMEM16A act inactive, DAGLB confirm 45 and MT1-MMP act val inactive.
`COc1ccc(C(=O)N/C(=C\c2ccccc2)C(=O)Nc2ccc(C(=O)NCC(=O)O)cc2)cc1` gave MT1-MMP act inh inactive, DAGLB inhibitor inactive, TMEM16A inh inactive and TMEM16A act inactive.
`CC(=O)Nc1ccc(Oc2cc(C#N)c(C#N)cc2N2CCOCC2)cc1` gave MT1-MMP act inh inactive, DAGLB inhibitor inactive, TMEM16A inh inactive and TMEM16A act inactive.
O=[N+]([O-])c1cc(Cl)cc(/C=N/NC(=S)Nc2ccc(S(=O)(=O)N3CCOCC3)cc2)c1O was read as MT1-MMP act inh inactive, DAGLB inhibitor 61, TMEM16A inh 25, TMEM16A act inactive, DAGLB confirm 73, TMEM16A reconf 70%, HEK293 Ca mobil inactive, YFP-HEK293 quench inactive and ClC-1 rat inh inactive.
Screening Cc1nc(SCC(=O)Nc2ccc3[nH]c(=O)[nH]c3c2)nc(C)c1C returned MT1-MMP act inh inactive, DAGLB inhibitor inactive and TMEM16A act inactive.
For CNC(=O)COC(=O)c1[nH]c(C)c(C(C)=O)c1C the results were MT1-MMP act inh inactive, DAGLB inhibitor inactive, TMEM16A inh inactive and TMEM16A act inactive.
`O=C1c2ccccc2C(=O)c2c(O)c(O)cc(O)c21` gave MT1-MMP act inh 47, DAGLB inhibitor 37, TMEM16A act inactive, DAGLB confirm inactive and MT1-MMP act val inactive.
For CC1=NN(c2ccccc2)C(=O)C1N=Nc1ccc(N)cc1 (stereo not given) the results were MT1-MMP act inh 53, DAGLB inhibitor 35, TMEM16A inh inactive, TMEM16A act inactive, DAGLB confirm 38 and MT1-MMP act val 62.
`COc1cccc(C(=O)Nc2ccc(C(=O)c3ccccc3)cc2)c1` gave MT1-MMP act inh inactive, DAGLB inhibitor inactive, TMEM16A inh 100, TMEM16A act inactive, TMEM16A reconf 26.0%, HEK293 Ca mobil inactive, YFP-HEK293 quench inactive and ClC-1 rat inh inactive.
Screening Cc1[nH]c2ccccc2c1C(=O)C(=O)NCc1nnnn1-c1ccc(F)c(F)c1 returned MT1-MMP act inh inactive and DAGLB inhibitor inactive.
CN(C)c1ccc(N=Nc2ccccc2C(=O)OCC(=O)NCC2CCCCC2)cc1 was read as MT1-MMP act inh inactive, DAGLB inhibitor 39, TMEM16A inh 100, TMEM16A act inactive, DAGLB confirm 43, TMEM16A reconf inactive, HEK293 Ca mobil inactive, YFP-HEK293 quench inactive and ClC-1 rat inh inactive.
Screening c1ccc(COC2COC3C(OCc4ccccc4)COC23)cc1 (stereo not given) returned MT1-MMP act inh inactive, DAGLB inhibitor inactive and TMEM16A act inactive.
COCCNC(=O)c1c(NC(=O)c2nc(SC)ncc2Cl)sc2c1CCCC2 was read as MT1-MMP act inh inactive, DAGLB inhibitor inactive, TMEM16A inh inactive, TMEM16A act inactive, TMEM16A reconf 23.5%, HEK293 Ca mobil inactive, YFP-HEK293 quench inactive and ClC-1 rat inh inactive.
Screening CNc1cc(C(=O)Nc2cccc(OCc3ccccc3)c2)ncn1 returned MT1-MMP act inh inactive.
Screening COc1ccc2nc(-n3c(O)c(C4=c5ccccc5=NC4=O)[nH]c3=S)sc2c1 returned MT1-MMP act inh 35, DAGLB inhibitor 52, TMEM16A inh inactive, TMEM16A act inactive, DAGLB confirm 80 and MT1-MMP act val inactive.
Screening O=C(Nc1ccncc1)Nc1ccccc1Cl returned MT1-MMP act inh inactive, DAGLB inhibitor inactive, TMEM16A inh inactive and TMEM16A act inactive.
`CCCN1C(=O)/C(=C2/C=Cc3ccccc3N2CC)SC1=S` gave MT1-MMP act inh 45, DAGLB inhibitor 54, TMEM16A inh inactive, TMEM16A act inactive, DAGLB confirm 73 and MT1-MMP act val inactive.
For S=C(Nc1ccc(N2CCOCC2)cc1)Nc1ccc2nc(-c3ccco3)c(-c3ccco3)nc2c1 the results were MT1-MMP act inh inactive, DAGLB inhibitor inactive, TMEM16A inh inactive, TMEM16A act inactive, TMEM16A reconf inactive, HEK293 Ca mobil inactive, YFP-HEK293 quench inactive and ClC-1 rat inh inactive.
`CCN(CC)S(=O)(=O)c1cccc(C(=O)OCC(=O)c2ccc3c(c2)OCCO3)c1` gave MT1-MMP act inh inactive, DAGLB inhibitor inactive, TMEM16A inh 25, TMEM16A act inactive, TMEM16A reconf 16.5%, HEK293 Ca mobil inactive, YFP-HEK293 quench inactive and ClC-1 rat inh inactive.
CN(CCOc1ccc(Cl)c(Cl)c1)Cc1ccccc1 was read as MT1-MMP act inh inactive, DAGLB inhibitor inactive, TMEM16A inh inactive and TMEM16A act inactive.
For CC(C)Oc1ccc(C(=O)NCCCNC(=O)c2ccccn2)cc1 the results were MT1-MMP act inh inactive, DAGLB inhibitor inactive, TMEM16A inh inactive and TMEM16A act inactive.
`CCOC(=O)c1nn(-c2ccccc2)c(C#N)c1NC(=O)c1nn(CC)cc1Br` gave MT1-MMP act inh inactive, DAGLB inhibitor inactive, TMEM16A inh inactive and TMEM16A act inactive.
Screening O=C(Nc1ccc(Cl)cc1)c1cccs1 returned MT1-MMP act inh inactive, DAGLB inhibitor inactive, TMEM16A inh 25, TMEM16A act inactive, TMEM16A reconf inactive, HEK293 Ca mobil inactive, YFP-HEK293 quench inactive and ClC-1 rat inh inactive.
O=C(O)c1ccc(N=N/C(=N\Nc2ccc(C(=O)O)cc2)c2ccccc2)cc1 was read as MT1-MMP act inh 31, DAGLB inhibitor 39, TMEM16A inh inactive, TMEM16A act inactive, DAGLB confirm inactive and MT1-MMP act val inactive.
Screening COc1ccccc1N=Nc1nc(-c2ccccc2)c(-c2ccccc2)[nH]1 returned MT1-MMP act inh 31, DAGLB inhibitor 40, TMEM16A inh inactive, TMEM16A act inactive, DAGLB confirm 50 and MT1-MMP act val inactive.
